Data: ChEMBL document CHEMBL1914438, “Synthesis and biological activity of novel N-cycloalkyl-(cycloalkylaryl)-2-[(3-R-2-oxo-2H-[1,2,4]triazino[2,3-c]quinazoline-6-yl)thio]acetamides” (2011)
The source made the active and inactive calls. The calls are words filed in the database; no cut-off is given here.

How the values were obtained:
[1] = test system: Photobacterium leiognathi; test: Antibacterial activity against Photobacterium leiognathi Sh1 assessed as inhibition of bacterial luminescence at 0.1 mg/mL after 10 mins by bioluminometry-based acute action test; format: functional; set-up: scale not given: the % may be the effect or the level left
How it was run: (§1)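 Marine P. leiognathi Sh1 (Azov Sea shrimp isolate) diluted in chloride solution to 10^5 cells/mL; compounds suspended in DMSO mixed with 1 mL bacterial suspension. Acute test: 10 min at 25 °C, then bioluminescence measured by bioluminometer as % of compound-free control. Tetracycline reference.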

[2] = test system: Photobacterium leiognathi; test: Antibacterial activity against Photobacterium leiognathi Sh1 assessed as inhibition of bacterial luminescence at 0.1 mg/mL after 10 mins by bioluminometry-based chronic action test; format: functional; set-up: scale not given: the % may be the effect or the level left; settings: in the assay text read “after 16 to 18 hrs” for “after 10 mins”
How it was run: (§2)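 Chronic (growth plus luminescence) test with P. leiognathi Sh1 at 10^5 cells/mL in chloride solution, compounds added in DMSO. After 10 min at 25 °C, growth medium added at 1:50 and the mix incubated 16–18 h at 30 °C. Luminescence then measured by bioluminometer as % of untreated control. Tetracycline reference.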

[3] = test system: Photobacterium leiognathi; test: Antibacterial activity against Photobacterium leiognathi Sh1 assessed as inhibition of bacterial luminescence at 0.25 mg/mL after 10 mins by bioluminometry-based chronic action test; format: functional; set-up: scale not given: the % may be the effect or the level left; settings: in the assay text read “after 16 to 18 hrs” for “after 10 mins”; how it was run: as §2
Escherichia coli = test: Antibacterial activity against Escherichia coli at 1 to 5 mg/mL after 24 hrs by stiff-plate agar-diffusion method; format: functional, organism-based
How it was run: (§3)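 Agar diffusion (stiff plate) with test substances at 5 mg/mL in grooves, allowed to diffuse into nutrient agar; inoculum 10^9 c.f.u./mL; bacteria incubated 24 h at 35 °C. Read-out: inhibition zone diameter (not sensitive 11–15 mm, sensitive 16–25 mm, highly sensitive >25 mm). Vancomycin and oxacillin as standards; three repeats.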

Staphylococcus aureus = test: Antibacterial activity against Staphylococcus aureus at 1 to 5 mg/mL after 24 hrs by stiff-plate agar-diffusion method; format: functional, organism-based; how it was run: as §3
Mycobacterium = test: Antibacterial activity against Mycobacterium luteum at 1 to 5 mg/mL after 24 hrs by stiff-plate agar-diffusion method; format: functional, organism-based; how it was run: as §3
Yamadazyma tenuis = test: Antifungal activity against Candida tenuis at 1 to 5 mg/mL after 48 to 72 hrs by stiff-plate agar-diffusion method; format: functional, organism-based
How it was run: (§4)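 Fungal plates run by stiff-plate agar diffusion, substances applied to grooves at 5 mg/mL; 10^9 c.f.u./mL cells; incubation 48–72 h at 28–30 °C. Inhibition zone diameter scored (11–15 mm not sensitive, 16–25 mm sensitive, >25 mm highly sensitive). Nystatin standard; experiments done three times.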

Aspergillus niger = test: Antifungal activity against Aspergillus niger at 1 to 5 mg/mL after 48 to 72 hrs by stiff-plate agar-diffusion method; format: functional, organism-based; how it was run: as §4
[4] = test system: Photobacterium leiognathi; test: Antibacterial activity against Photobacterium leiognathi Sh1 assessed as inhibition of bacterial luminescence at 0.25 mg/mL after 10 mins by bioluminometry-based acute action test; format: functional; set-up: scale not given: the % may be the effect or the level left; how it was run: as §1
[5] = test system: Photobacterium leiognathi; test: Antibacterial activity against Photobacterium leiognathi Sh1 assessed as inhibition of bacterial luminescence at 0.025 mg/mL after 10 mins by bioluminometry-based acute action test; format: functional; set-up: scale not given: the % may be the effect or the level left; how it was run: as §1
[6] = test system: Photobacterium leiognathi; test: Antibacterial activity against Photobacterium leiognathi Sh1 assessed as inhibition of bacterial luminescence at 0.025 mg/mL after 16 to 18 hrs by bioluminometry-based chronic action test; set-up: scale not given: the % may be the effect or the level left
[7] = test system: Photobacterium leiognathi; test: Antibacterial activity against Photobacterium leiognathi Sh1 at 0.1 to 0.25 ug/mL; format: functional, organism-based
CCRF-CEM = test: Cytotoxicity against human CCRF-CEM cells assessed as cell growth at 10^-5 M after 48 hrs by SRB assay; format: functional; settings: read-out: Activity
How it was run: (§5)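 NCI 60-cell-line one-dose primary screen: cells inoculated and preincubated 24–48 h, then test agent added at a single 10^-5 M concentration for a further 48 h. Endpoint is sulforhodamine B protein staining read spectrophotometrically. Reported as percent growth relative to untreated control cells.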

SNB-75 = test: Cytotoxicity against human SNB75 cells assessed as cell growth at 10^-5 M after 48 hrs by SRB assay; format: functional; settings: SNB-75, 48 h, read-out: Activity
How it was run: (§6)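 NCI human tumor cell line panel from nine cancer types. Each line was inoculated and preincubated 24–48 h, then exposed to a single concentration (10^-5 M) for 48 h. Growth was read by sulforhodamine B protein staining, measured spectrophotometrically. Value reported as percent growth of treated cells relative to untreated controls.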

UO-31 = test: Cytotoxicity against human UO31 cells assessed as cell growth at 10^-5 M after 48 hrs by SRB assay; format: functional; settings: UO-31, 48 h, read-out: Activity; how it was run: as §6
PC-3 = test: Cytotoxicity against human PC3 cells assessed as cell growth at 10^-5 M after 48 hrs by SRB assay; format: functional; settings: PC-3, 48 h, read-out: Activity; how it was run: as §6
K562 = test: Cytotoxicity against human K562 cells assessed as cell growth at 10^-5 M after 48 hrs by SRB assay; format: functional; settings: K562, 48 h, read-out: Activity; how it was run: as §5
SR = test: Cytotoxicity against human SR cells assessed as cell growth at 10^-5 M after 48 hrs by SRB assay; format: functional; settings: read-out: Activity; how it was run: as §6
A549 = test: Cytotoxicity against human A549 cells assessed as cell growth at 10^-5 M after 48 hrs by SRB assay; format: functional; settings: A549, 48 h, read-out: Activity; how it was run: as §5
U-251 = test: Cytotoxicity against human U251 cells assessed as cell growth at 10^-5 M after 48 hrs by SRB assay; format: functional; settings: U-251, 48 h, read-out: Activity; how it was run: as §6
M14 = test: Cytotoxicity against human M14 cells assessed as cell growth at 10^-5 M after 48 hrs by SRB assay; format: functional; settings: M14, 48 h, read-out: Activity; how it was run: as §5
UACC-257 = test: Cytotoxicity against human UACC257 cells assessed as cell growth at 10^-5 M after 48 hrs by SRB assay; format: functional; settings: UACC-257, 48 h, read-out: Activity; how it was run: as §6
SK-OV-3 = test: Cytotoxicity against human SKOV3 cells assessed as cell growth at 10^-5 M after 48 hrs by SRB assay; format: functional; settings: SK-OV-3, 48 h, read-out: Activity; how it was run: as §6
[8] = test system: Photobacterium leiognathi; test: Antibacterial activity against Photobacterium leiognathi Sh1 assessed as inhibition of bacterial luminescence at 0.025 mg/mL after 10 mins by bioluminometry-based chronic action test; format: functional; set-up: scale not given: the % may be the effect or the level left; settings: in the assay text read “after 16 to 18 hrs” for “after 10 mins”; how it was run: as §2
CAKI-1 = test: Cytotoxicity against human Caki1 cells assessed as cell growth at 10^-5 M after 48 hrs by SRB assay; format: functional; settings: CAKI-1, 48 h, read-out: Activity; how it was run: as §5
MOLT-4 = test: Cytotoxicity against human MOLT4 cells assessed as cell growth at 10^-5 M after 48 hrs by SRB assay; format: functional; settings: MOLT-4, 48 h, read-out: Activity; how it was run: as §6
SK-MEL-5 = test: Cytotoxicity against human SK-MEL-5 cells assessed as cell growth at 10^-5 M after 48 hrs by SRB assay; format: functional; settings: SK-MEL-5, 48 h, read-out: Activity; how it was run: as §6
HL-60(TB) = test: Cytotoxicity against human HL-60(TB) cells assessed as cell growth at 10^-5 M after 48 hrs by SRB assay; format: functional; settings: HL-60, 48 h, read-out: Activity
How it was run: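 NCI one-dose primary screen on the 60-line human tumour panel. Cells were inoculated and preincubated 24–48 h. Compound was added at 10^-5 M with 48 h continuous exposure. Sulforhodamine B protein staining was read spectrophotometrically. Results are percent growth relative to untreated control cells.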

NCI-H522 = test: Cytotoxicity against human NCI-H522 cells assessed as cell growth at 10^-5 M after 48 hrs by SRB assay; format: functional; settings: NCI-H522, 48 h, read-out: Activity; how it was run: as §6
HCC 2998 = test: Cytotoxicity against human HCC2998 cells assessed as cell growth at 10^-5 M after 48 hrs by SRB assay; format: functional; settings: HCC 2998, 48 h, read-out: Activity; how it was run: as §5
LOX IMVI = test: Cytotoxicity against human LOXIMVI cells assessed as cell growth at 10^-5 M after 48 hrs by SRB assay; format: functional; settings: read-out: Activity; how it was run: as §5
MDA-MB-231 = test: Cytotoxicity against human MDA-MB-231 cells assessed as cell growth at 10^-5 M after 48 hrs by SRB assay; format: functional; settings: MDA-MB-231, 48 h, read-out: Activity; how it was run: as §5

Row | Compound | Activity [1] | Activity [2] | Activity [3] | Activity (Escherichia coli) | Activity (Staphylococcus aureus) | Activity (Mycobacterium) | Activity (Yamadazyma tenuis) | Activity (Aspergillus niger) | Activity [4] | Activity [5] | Activity [7] | growth at 10 µM (CCRF-CEM) | growth at 10 µM (SNB-75) | growth at 10 µM (UO-31) | growth at 10 µM (PC-3) | growth at 10 µM (K562) | growth at 10 µM (SR) | growth at 10 µM (A549) | Activity [8] | other results
1 | CCC1C2CCC(C2)C1NC(=O)CSc1nc2ccccc2c2nc(=O)c(-c3ccc(C)cc3)nn12 (stereo unspecified) | 96% | 120% | 44% | inactive | inactive | inactive | inactive | inactive | 120% | 110% |  |  |  |  |  |  |  |  |  | Activity [6]: 100%
2 | O=C(O)CSc1nc2ccccc2c2nc(=O)c(-c3ccccc3)nn12 | 75% | 40.9% | 3.6% | inactive | inactive | inactive | inactive | inactive | 50% | 100% | inactive | 92.5% | 86.6% | 89% | 90.8% | 92% | 91.9% | 82.5% | 34% | growth at 10 µM (U-251): 91.4%; growth at 10 µM (M14): 96.8%; growth at 10 µM (UACC-257): 93.2%; growth at 10 µM (SK-OV-3): 97%
3 | COc1ccc(-c2nn3c(SCC(=O)O)nc4ccccc4c3nc2=O)cc1 | 80% | 191.5% | 45% | inactive | inactive | inactive | inactive | inactive | 0% | 105% | inactive | 90.7% | 93.9% | 91.6% | 91.7% | 80.9% | 65.8% | 95.9% | 88.9% | growth at 10 µM (CAKI-1): 91.4%; growth at 10 µM (MOLT-4): 84.8%; growth at 10 µM (SK-MEL-5): 95.4%; growth at 10 µM (HL-60(TB)): 63.5%; growth at 10 µM (NCI-H522): 94.9%; growth at 10 µM (HCC 2998): 94.7%; growth at 10 µM (LOX IMVI): 86.9%; growth at 10 µM (MDA-MB-231): 89.9%
